The record followed here is ChEMBL document CHEMBL5357066, “Development of Novel Membrane Disrupting Lipoguanidine Compounds Sensitizing Gram-Negative Bacteria to Antibiotics” (ACS Med Chem Lett, 2024).

Test [1] concerns Pseudomonas aeruginosa. The experiment in a line: Antibacterial activity against Pseudomonas aeruginosa NCTC 13437 assessed as bacterial growth inhibition incubated for overnight by microbroth dilution method. The test is classed as functional. The gist of the method:
(§1)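 Broth microdilution in Tryptic Soy Broth. DMSO stocks were diluted in TSB as 2-fold series. Overnight TSB cultures were back-diluted to OD 0.01 and mixed 1:1 with compound. Incubation was overnight at 37 °C. MIC was the lowest concentration without visible growth (<0.1 OD600). DMSO vehicle was checked at equivalent concentrations.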

In test [2] the test system is Staphylococcus aureus. The experiment in a line: Antibacterial activity against methicillin sensitive Staphylococcus aureus ATCC 9144 assessed as bacterial growth inhibition incubated for overnight by microbroth dilution method. The format is functional. The gist of the method: (§2)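 Microbroth dilution in Tryptic Soy Broth. DMSO stocks were diluted in TSB as 2-fold series. Overnight TSB cultures were back-diluted to OD 0.01 and mixed 1:1 with compound. Incubation was overnight at 37 °C. MIC is the lowest concentration with no visible growth (<0.1 OD600). DMSO at equivalent concentrations was checked.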

Test [3] concerns Staphylococcus aureus. The experiment in a line: Antibacterial activity against methicillin resistant Staphylococcus aureus NCTC 13616 assessed as bacterial growth inhibition incubated for overnight by microbroth dilution method. The format is functional. The procedure, abridged:
as §2

Test [4] relates to Staphylococcus aureus. The experiment in a line: Antibacterial activity against methicillin resistant Staphylococcus aureus USA 300 assessed as bacterial growth inhibition incubated for overnight by microbroth dilution method. The format is functional. The gist of the method:
as §2

The test system of test [5] is Enterococcus faecalis. The experiment in a line: Antibacterial activity against vancomycin resistant Enterococcus faecalis NCTC 12201 assessed as bacterial growth inhibition incubated for overnight by microbroth dilution method. The test is classed as functional. The procedure, abridged:
as §2

Another test deals with Enterococcus faecium. The experiment in a line: Antibacterial activity against vancomycin resistant Enterococcus faecium NCTC 12204 assessed as bacterial growth inhibition incubated for overnight by microbroth dilution method. The test is classed as functional. The procedure, abridged: as §2
In test [6] the test system is Acinetobacter baumannii. The experiment in a line: Antibacterial activity against Acinetobacter baumannii AYE assessed as bacterial growth inhibition incubated for overnight by microbroth dilution method. The format is functional. The procedure, abridged: as §1
Test [7] has as its system Acinetobacter baumannii. The experiment in a line: Antibacterial activity against Acinetobacter baumannii ATCC 17978 assessed as bacterial growth inhibition incubated for overnight by microbroth dilution method. The test is classed as functional. The procedure, abridged: as §1
The subject of test [8] is Pseudomonas aeruginosa. The experiment in a line: Antibacterial activity against Pseudomonas aeruginosa PAO1 assessed as bacterial growth inhibition incubated for overnight by microbroth dilution method. The format is functional. The procedure, abridged:
as §1

In test [9] the test system is Escherichia coli. The experiment in a line: Antibacterial activity against Escherichia coli NCTC 12923 assessed as bacterial growth inhibition incubated for overnight by microbroth dilution method. The format is functional. The procedure, abridged: as §1
Test [10] concerns Staphylococcus aureus. The experiment in a line: Antibacterial activity against methicillin sensitive Staphylococcus aureus 1199B assessed as bacterial growth inhibition incubated for overnight by microbroth dilution method. The format is functional. The procedure, abridged: as §2
Test [11] concerns Klebsiella pneumoniae. The experiment in a line: Antibacterial activity against Klebsiella pneumoniae M6 assessed as bacterial growth inhibition incubated for overnight by microbroth dilution method.
Test [12] relates to Klebsiella pneumoniae. The experiment in a line: Antibacterial activity against ESBL Klebsiella pneumoniae NCTC 13368 assessed as bacterial growth inhibition incubated for overnight by microbroth dilution method.
Test [13] concerns Enterococcus faecalis. The experiment in a line: Antibacterial activity against vancomycin sensitive Enterococcus faecalis NCTC 775 assessed as bacterial growth inhibition incubated for overnight by microbroth dilution method.
For test [14], the system named is Klebsiella pneumoniae. The experiment in a line: Synergistic antibacterial activity against Klebsiella pneumoniae NCTC 13368 assessed as rifampicin MIC at <=0.25 times MIC incubated for overnight by microbroth dilution checkerboard assay. The format is functional. The gist of the method:
(§3)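 Checkerboard microdilution under MIC conditions (TSB, overnight, 37 °C). Two-fold series of each agent were combined on one plate before bacteria were added, and single-agent MICs were measured on the same plate. FIC = sum of combination MIC/alone MIC for each agent, taken from the most synergistic well. Three independent repeats, mean ± SD. ≤0.5 was taken as strong synergy and 0.5–<1 as weak.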

Test [15] relates to Klebsiella pneumoniae. The experiment in a line: Synergistic antibacterial activity against […] Klebsiella pneumoniae M6 assessed as rifampicin MIC at <=0.25 times MIC incubated for overnight by microbroth dilution checkerboard assay. The format is functional. The gist of the method:
(§4)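 Checkerboard run under the MIC conditions (TSB, overnight, 37 °C). Antibiotic and lipoguanidine 2-fold series were combined on one plate before bacteria were added. Growth/no-growth was scored as for the MIC (<0.1 OD600). Single-agent MICs were measured on the same plates. Three independent repeats were done.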

The test system of test [16] is Acinetobacter baumannii. The experiment in a line: Synergistic antibacterial activity against Acinetobacter baumannii AYE assessed as rifampicin MIC at <=0.25 times MIC incubated for overnight by microbroth dilution checkerboard assay. The format is functional. The procedure, abridged:
as §3

The subject of test [17] is Acinetobacter baumannii. The experiment in a line: Synergistic antibacterial activity against Acinetobacter baumannii ATCC 17978 assessed as rifampicin MIC at <=0.25 times MIC incubated for overnight by microbroth dilution checkerboard assay. The test is classed as functional. The gist of the method:
as §3

Test [18] relates to Pseudomonas aeruginosa. The experiment in a line: Synergistic antibacterial activity against Pseudomonas aeruginosa PAO1 assessed as rifampicin MIC at <=0.25 times MIC incubated for overnight by microbroth dilution checkerboard assay. The format is functional. The procedure, abridged:
(§5)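 Checkerboard microdilution in Tryptic Soy Broth, run like the MIC assay. Overnight TSB cultures were back-diluted to OD 0.01 and added 1:1 to the combined two-fold series of both agents, then incubated overnight at 37 °C. Growth/no-growth was called at <0.1 OD600. MICs alone were read on the same plates. FIC index came from the most synergistic well; three independent repeats, mean ± SD.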

The test system of test [19] is Pseudomonas aeruginosa. The experiment in a line: Synergistic antibacterial activity against Pseudomonas aeruginosa NCTC 13437 assessed as rifampicin MIC at <=0.25 times MIC incubated for overnight by microbroth dilution checkerboard assay. The format is functional. The gist of the method:
as §5

The test system of test [20] is Escherichia coli. The experiment in a line: Synergistic antibacterial activity against Escherichia coli NCTC 12923 assessed as rifampicin MIC at <=0.25 times MIC incubated for overnight by microbroth dilution checkerboard assay. The format is functional. The gist of the method:
as §3

In test [21] the test system is Klebsiella pneumoniae. The experiment in a line: Synergistic antibacterial activity against Klebsiella pneumoniae NCTC 13368 assessed as fold change in rifampicin MIC at <=0.25 times MIC incubated for overnight by microbroth dilution checkerboard assay relative to rifampicin alone. The test is classed as functional. The gist of the method: as §4
For test [22], the system named is Acinetobacter baumannii. The experiment in a line: Synergistic antibacterial activity against Acinetobacter baumannii AYE assessed as fold change in rifampicin MIC at <=0.25 times MIC incubated for overnight by microbroth dilution checkerboard assay relative to rifampicin alone. The format is functional. The gist of the method:
as §3

In test [23] the test system is Acinetobacter baumannii. The experiment in a line: Synergistic antibacterial activity against Acinetobacter baumannii ATCC 17978 assessed as fold change in rifampicin MIC at <=0.25 times MIC incubated for overnight by microbroth dilution checkerboard assay relative to rifampicin alone. The test is classed as functional. The procedure, abridged:
as §3

Test [24] has as its system Pseudomonas aeruginosa. The experiment in a line: Synergistic antibacterial activity against Pseudomonas aeruginosa PAO1 assessed as fold change in rifampicin MIC at <=0.25 times MIC incubated for overnight by microbroth dilution checkerboard assay relative to rifampicin alone. The test is classed as functional. The procedure, abridged: as §5
Test [25] deals with Pseudomonas aeruginosa. The experiment in a line: Synergistic antibacterial activity against Pseudomonas aeruginosa NCTC 13437 assessed as fold change in rifampicin MIC at <=0.25 times MIC incubated for overnight by microbroth dilution checkerboard assay relative to rifampicin alone. The test is classed as functional. The gist of the method:
as §5

In test [26] the test system is Escherichia coli. The experiment in a line: Synergistic antibacterial activity against Escherichia coli NCTC 12923 assessed as fold change in rifampicin MIC at <=0.25 times MIC incubated for overnight by microbroth dilution checkerboard assay relative to rifampicin alone. The test is classed as functional. The procedure, abridged:
as §3

SMILES strings stand for the structures. ≈ marks a conversion by molar mass, not a printed value. Some results are limits rather than exact numbers.

In the case of `CCCCCCCC/C=C\CCCCCCCCNC(=N)NCCCCCCCCNC(=N)NCCCCCCCC/C=C\CCCCCCCC`, the MIC in the test with Pseudomonas aeruginosa [1] is over 128 µg/mL; in the test with Staphylococcus aureus [2], 64 µg/mL (≈ 87.8 µM); in the test on Staphylococcus aureus [3], over 64 µg/mL; with Staphylococcus aureus [4], 64 µg/mL (≈ 87.8 µM); in the test with Enterococcus faecalis [5], over 64 µg/mL; in the test with Enterococcus faecium, 32 µg/mL (≈ 43.9 µM). In addition, the MIC in the test with Acinetobacter baumannii [6] is over 128 µg/mL; in the test with Acinetobacter baumannii [7], 128 µg/mL (≈ 176 µM); in the test with Pseudomonas aeruginosa [8], over 128 µg/mL; in the test with Escherichia coli [9], 128 µg/mL (≈ 176 µM); in the test on Staphylococcus aureus [10], 32 µg/mL (≈ 43.9 µM); with Klebsiella pneumoniae [11] it was over 128 µg/mL. For the same compound, the MIC with Klebsiella pneumoniae [12] was over 128 µg/mL; in the test with Enterococcus faecalis [13] it was 64 µg/mL (≈ 87.8 µM).

In the case of `N=C(N)NCCCCCCCCNC(=N)N`, the minimal inhibitory concentration (MIC) is over 128 µg/mL in the test with Pseudomonas aeruginosa [1]; 128 µg/mL (≈ 561 µM) in the test with Staphylococcus aureus [2]; over 128 µg/mL in the test with Staphylococcus aureus [3]; 128 µg/mL (≈ 561 µM) in the test with Staphylococcus aureus [4]; over 128 µg/mL in the test on Enterococcus faecalis [5]; over 128 µg/mL in the test with Enterococcus faecium. Besides, the MIC with Acinetobacter baumannii [6] is over 128 µg/mL; with Acinetobacter baumannii [7], over 128 µg/mL; in the test on Pseudomonas aeruginosa [8], over 128 µg/mL; in the test with Escherichia coli [9] it was over 128 µg/mL; in the test on Klebsiella pneumoniae [14], 32 µg/mL; in the test with Klebsiella pneumoniae [15], 16 µg/mL. Also, the MIC with Acinetobacter baumannii [16] is 8 µg/mL; with Acinetobacter baumannii [17], 1 µg/mL; in the test with Pseudomonas aeruginosa [18], 32 µg/mL; in the test with Pseudomonas aeruginosa [19], 32 µg/mL; with Escherichia coli [20], 8 µg/mL; in the test with Staphylococcus aureus [10], over 128 µg/mL. For the same compound, the MIC with Klebsiella pneumoniae [11], with Klebsiella pneumoniae [12] and in the test with Enterococcus faecalis [13] was over 128 µg/mL in each case. The “fold change (FC)” value in the test with Klebsiella pneumoniae [21] is 0; with Acinetobacter baumannii [22], 0; in the test on Acinetobacter baumannii [23] it was “>=4”; in the test with Pseudomonas aeruginosa [24] it was 0; with Pseudomonas aeruginosa [25] it was 0; with Escherichia coli [26] it was 0.

Consider `NCCCCCCCCN=C(N)N`, for which the minimal inhibitory concentration (MIC) in the test with Pseudomonas aeruginosa [1] is over 128 µg/mL; in the test on Staphylococcus aureus [2], 128 µg/mL (≈ 687 µM); in the test on Staphylococcus aureus [3], over 128 µg/mL; with Staphylococcus aureus [4], 128 µg/mL (≈ 687 µM); in the test with Enterococcus faecalis [5] it was over 128 µg/mL; in the test with Enterococcus faecium, over 128 µg/mL. Further, the minimum inhibitory concentration (MIC) with Acinetobacter baumannii [6] is over 128 µg/mL; with Acinetobacter baumannii [7] it was over 128 µg/mL; in the test with Pseudomonas aeruginosa [8], over 128 µg/mL; with Escherichia coli [9], 128 µg/mL (≈ 687 µM); with Klebsiella pneumoniae [14] it was 32 µg/mL; in the test on Klebsiella pneumoniae [15], 16 µg/mL. The minimal inhibitory concentration (MIC) is 4 µg/mL in the test on Acinetobacter baumannii [16]; 1 µg/mL in the test on Acinetobacter baumannii [17]; 32 µg/mL in the test on Pseudomonas aeruginosa [18]; 32 µg/mL in the test with Pseudomonas aeruginosa [19]; 16 µg/mL in the test with Escherichia coli [20]; over 128 µg/mL in the test on Staphylococcus aureus [10]. Also, the MIC in the test with Klebsiella pneumoniae [11], in the test with Klebsiella pneumoniae [12] and with Enterococcus faecalis [13] was over 128 µg/mL in each case. In addition, the “fold change (FC)” value was 0 in the test with Klebsiella pneumoniae [21]; “>=4” in the test on Acinetobacter baumannii [22]; “>=4” with Acinetobacter baumannii [23]; 0 in the test on Pseudomonas aeruginosa [24]; 0 with Pseudomonas aeruginosa [25]; 0 in the test on Escherichia coli [26].
